The values that follow come from ChEMBL document CHEMBL1139183, “Potent and selective xanthine-based inhibitors of phosphodiesterase 5” (Bioorg Med Chem Lett, 2007).

In series [1] the target is cGMP-specific 3',5'-cyclic phosphodiesterase (Homo sapiens, UniProt O76074). The experiment in a line: Inhibition of human platelet PDE5 by [3H]cGMP scintillation proximity assay. Background: SPA uses beads or plates that emit light when radiolabelled molecules are held near them.
Series [2] is described as follows: Inhibition of bovine PDE1 by [3H]cGMP scintillation proximity assay. On the set-up: species or system Bos taurus.
A short description of series [3]: Inhibition of bovine PDE6 by [3H]cGMP scintillation proximity assay. Also on record: species or system Bos taurus.
For a further series, the target named is Phosphodiesterase 3 (Homo sapiens, UniProt Q14432+Q13370). The experiment in a line: Inhibition of human platelet PDE3 by [3H]cGMP scintillation proximity assay.
Series [4] is described as follows: Permeability from apical to basolateral side of Caco-2 cell membrane. Format: ADME, cell-based. The following applies: human.
Another series concerns the target T1, Adenosine receptor A1 (Homo sapiens, UniProt P30542).
T1 sequence (P30542 whole entry): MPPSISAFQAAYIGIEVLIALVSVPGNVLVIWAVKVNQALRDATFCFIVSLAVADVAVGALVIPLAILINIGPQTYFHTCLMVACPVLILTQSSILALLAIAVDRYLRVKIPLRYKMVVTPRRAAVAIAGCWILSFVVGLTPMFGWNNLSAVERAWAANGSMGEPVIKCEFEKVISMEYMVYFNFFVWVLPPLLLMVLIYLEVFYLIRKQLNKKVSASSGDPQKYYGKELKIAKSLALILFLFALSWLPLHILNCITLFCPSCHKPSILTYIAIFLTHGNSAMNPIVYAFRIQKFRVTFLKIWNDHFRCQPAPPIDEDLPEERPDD
The experiment in a line: Inhibition of adenosine A1 receptor. The gist of the method:
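Binding was profiled in a contract Spectrum Screen panel of 111 receptors. Adenosine A1 activity was reported as Ki.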

A short description of series [5]: Inhibition of adenosine transporter. Also on record: species or system Homo sapiens.
A short description of series [6]: Volume of distribution at steady state in dog. The following applies: in vivo, read-out: Vdss. It counts as ADME, organism-based, Canis lupus familiaris. The method, boiled down:
(§1)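 Dog pharmacokinetics: clearance, half-life and Vss came from IV dosing. Bioavailability came from oral dosing at 2.5 mg/kg. Values are means ± SEM.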

Series [7] in a line: Half life in rat at 0.8 mg/kg, iv. Format: ADME, organism-based. On the set-up: dose 0.8 mg/kg, route intravenous. The conditions noted are these: in vivo. The gist of the method:
(§2)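 Rat pharmacokinetics: IV bolus at 0.8 mg/kg gave clearance, half-life and Vss. […] Values are means ± SEM.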

Series [8] can be described thus: Clearance in rat at 0.8 mg/kg, iv. It counts as ADME, organism-based. The conditions noted are these: in vivo. On the set-up: dose 0.8 mg/kg, route intravenous. The method, boiled down: as §2
Series [9] is described as follows: Intrinsic clearance in rat microsomes. Format: ADME, Microsome.
Series [10] is described as follows: Oral bioavailability in dog at 2.5 mg/kg. The following applies: in vivo. Format: ADME, organism-based, Canis lupus familiaris. The method, boiled down: as §1
A short description of series [11]: Volume of distribution at steady state in rat. Format: ADME, organism-based. The following applies: in vivo, read-out: Vdss. The gist of the method: as §2
The nature of series [12]: Intrinsic clearance in human microsomes. Format: ADME, Microsome.
Series [13] can be described thus: Intrinsic clearance in dog microsomes. It counts as ADME, Canis lupus familiaris, Liver, Microsome.
Series [14] in a line: Bioavailability in rat at 3.3 mg/kg, intraduodenally. Format: ADME, organism-based. The conditions noted are these: in vivo. The method, boiled down:
as §2

Series [15] is described as follows: Clearance in iv dosed dog. It counts as ADME, organism-based, Canis lupus familiaris. The conditions noted are these: in vivo. The gist of the method: as §1
Series [16] can be described thus: Half life in dog at 0.2 mg/kg, iv. Format: ADME, organism-based, Canis lupus familiaris. Also on record: dose 0.2 mg/kg, route intravenous. The following applies: in vivo. The gist of the method: as §1
Series [17] has as its target 3',5'-cyclic-AMP phosphodiesterase 4B (Homo sapiens, UniProt Q07343). As to the kind of experiment: Inhibition of human recombinant PDE4B by […] scintillation proximity assay.
Series [18] concerns the target 3',5'-cyclic-AMP phosphodiesterase 4D (Homo sapiens, UniProt Q08499). The experiment in a line: Inhibition of human recombinant PDE4D by […] scintillation proximity assay.
Series [19] concerns the target cGMP-dependent 3',5'-cyclic phosphodiesterase (Homo sapiens, UniProt O00408). As to the kind of experiment: Inhibition of human platelet PDE2 by [3H]cGMP scintillation proximity assay.
The target in series [20] is High affinity 3',5'-cyclic-AMP phosphodiesterase 7A (Homo sapiens, UniProt Q13946). The experiment in a line: Inhibition of human recombinant PDE7A by […] scintillation proximity assay.
Chain of High affinity 3',5'-cyclic-AMP phosphodiesterase 7A (Q13946 whole entry): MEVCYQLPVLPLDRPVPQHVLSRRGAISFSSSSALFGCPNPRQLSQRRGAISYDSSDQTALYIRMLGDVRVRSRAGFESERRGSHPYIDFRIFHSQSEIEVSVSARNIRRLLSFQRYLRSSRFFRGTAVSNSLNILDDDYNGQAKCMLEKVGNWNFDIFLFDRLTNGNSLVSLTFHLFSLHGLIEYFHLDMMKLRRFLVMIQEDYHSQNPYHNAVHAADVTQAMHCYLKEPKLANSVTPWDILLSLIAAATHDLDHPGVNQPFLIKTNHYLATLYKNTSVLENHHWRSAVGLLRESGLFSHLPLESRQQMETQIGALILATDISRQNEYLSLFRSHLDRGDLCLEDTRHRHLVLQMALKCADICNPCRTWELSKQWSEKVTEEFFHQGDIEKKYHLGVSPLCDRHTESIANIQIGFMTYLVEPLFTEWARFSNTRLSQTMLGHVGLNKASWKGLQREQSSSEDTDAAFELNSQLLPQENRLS

Chain of 3',5'-cyclic-AMP phosphodiesterase 4D (Q08499 whole entry): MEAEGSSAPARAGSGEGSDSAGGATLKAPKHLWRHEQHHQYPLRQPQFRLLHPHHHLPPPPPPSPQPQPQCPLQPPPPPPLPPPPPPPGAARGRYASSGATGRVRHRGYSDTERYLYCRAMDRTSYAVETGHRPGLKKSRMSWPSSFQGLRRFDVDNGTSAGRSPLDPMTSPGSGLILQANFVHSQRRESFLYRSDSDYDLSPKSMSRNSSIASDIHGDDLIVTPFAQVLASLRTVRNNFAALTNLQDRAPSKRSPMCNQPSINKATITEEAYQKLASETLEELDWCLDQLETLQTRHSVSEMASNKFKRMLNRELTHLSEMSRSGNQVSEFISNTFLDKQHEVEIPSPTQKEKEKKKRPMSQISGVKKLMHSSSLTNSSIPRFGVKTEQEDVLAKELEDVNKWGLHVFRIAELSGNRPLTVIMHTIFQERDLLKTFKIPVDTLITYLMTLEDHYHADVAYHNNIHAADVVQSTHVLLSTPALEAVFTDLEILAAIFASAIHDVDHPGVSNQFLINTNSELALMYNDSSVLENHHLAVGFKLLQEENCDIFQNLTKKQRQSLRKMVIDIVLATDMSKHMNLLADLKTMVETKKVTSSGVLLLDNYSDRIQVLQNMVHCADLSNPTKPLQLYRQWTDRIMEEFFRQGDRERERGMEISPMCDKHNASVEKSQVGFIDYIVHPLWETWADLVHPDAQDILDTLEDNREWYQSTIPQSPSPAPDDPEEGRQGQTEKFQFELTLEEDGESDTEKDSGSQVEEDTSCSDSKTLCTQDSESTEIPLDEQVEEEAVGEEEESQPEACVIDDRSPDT
Chain of cGMP-dependent 3',5'-cyclic phosphodiesterase (O00408 whole entry): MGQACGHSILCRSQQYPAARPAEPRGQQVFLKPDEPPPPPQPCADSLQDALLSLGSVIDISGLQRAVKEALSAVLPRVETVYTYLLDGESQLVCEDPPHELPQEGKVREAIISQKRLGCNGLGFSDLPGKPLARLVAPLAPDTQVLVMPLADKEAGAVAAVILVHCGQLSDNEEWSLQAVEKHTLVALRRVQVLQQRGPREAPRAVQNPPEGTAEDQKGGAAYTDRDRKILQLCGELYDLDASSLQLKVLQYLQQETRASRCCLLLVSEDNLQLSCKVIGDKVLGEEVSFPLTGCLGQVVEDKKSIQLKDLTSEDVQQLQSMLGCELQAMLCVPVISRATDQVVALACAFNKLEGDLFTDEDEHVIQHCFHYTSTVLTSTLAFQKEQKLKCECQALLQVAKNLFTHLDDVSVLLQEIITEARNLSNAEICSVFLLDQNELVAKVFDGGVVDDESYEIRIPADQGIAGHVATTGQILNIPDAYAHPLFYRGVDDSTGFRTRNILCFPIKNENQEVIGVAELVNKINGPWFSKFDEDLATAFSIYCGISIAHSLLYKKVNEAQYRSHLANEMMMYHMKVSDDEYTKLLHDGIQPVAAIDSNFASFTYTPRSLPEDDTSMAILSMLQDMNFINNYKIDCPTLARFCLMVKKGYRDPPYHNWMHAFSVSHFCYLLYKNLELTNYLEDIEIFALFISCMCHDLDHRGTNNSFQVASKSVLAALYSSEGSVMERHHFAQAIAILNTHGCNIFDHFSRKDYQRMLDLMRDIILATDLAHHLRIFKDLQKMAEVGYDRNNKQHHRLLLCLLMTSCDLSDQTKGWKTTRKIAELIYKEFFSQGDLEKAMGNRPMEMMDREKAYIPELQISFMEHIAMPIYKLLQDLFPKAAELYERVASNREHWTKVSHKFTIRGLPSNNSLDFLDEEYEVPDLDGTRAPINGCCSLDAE
Chain of 3',5'-cyclic-AMP phosphodiesterase 4B (Q07343 whole entry): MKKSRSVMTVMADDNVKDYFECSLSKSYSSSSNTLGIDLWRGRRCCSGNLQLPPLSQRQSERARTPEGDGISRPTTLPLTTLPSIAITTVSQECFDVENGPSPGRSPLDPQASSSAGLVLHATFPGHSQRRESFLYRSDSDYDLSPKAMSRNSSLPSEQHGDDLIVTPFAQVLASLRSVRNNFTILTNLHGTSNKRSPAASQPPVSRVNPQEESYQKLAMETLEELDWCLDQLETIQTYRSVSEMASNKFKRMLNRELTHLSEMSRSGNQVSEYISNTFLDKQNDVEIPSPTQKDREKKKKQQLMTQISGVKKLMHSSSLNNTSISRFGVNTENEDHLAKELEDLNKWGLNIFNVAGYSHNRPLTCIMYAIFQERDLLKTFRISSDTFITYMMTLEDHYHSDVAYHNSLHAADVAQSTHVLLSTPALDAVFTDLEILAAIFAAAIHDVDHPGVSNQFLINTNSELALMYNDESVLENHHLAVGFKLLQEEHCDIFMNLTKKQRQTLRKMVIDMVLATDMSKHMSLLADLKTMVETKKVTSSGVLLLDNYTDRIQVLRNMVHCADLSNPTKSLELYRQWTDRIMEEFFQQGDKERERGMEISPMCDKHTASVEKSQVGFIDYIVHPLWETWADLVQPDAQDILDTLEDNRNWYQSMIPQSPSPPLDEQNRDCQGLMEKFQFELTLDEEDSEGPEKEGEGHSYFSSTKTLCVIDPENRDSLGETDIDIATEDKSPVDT

`COc1cc2cncc(Cc3nc4c([nH]3)c(=O)n(C)c(=O)n4Cc3ccc(NS(=O)(=O)C(C)C)cc3)c2cc1OC`: the IC50 in series [1] was 0.005 µM; in series [2], 3.44 µM; in series [3], 0.399 µM; against Phosphodiesterase 3, 3.13 µM.
`COc1cc2c(Cc3nc4c([nH]3)c(=O)n(C)c(=O)n4CC(C)C)cnc(C)c2cc1OC`: the half-inhibitory concentration (IC50) in series [1] stood at 0.002 µM; in series [2], 0.072 µM; in series [3], 0.226 µM; at Phosphodiesterase 3, 0.042 µM. In [4], this compound came in with a Papp A→B of 9 nm/s.
For `COc1cc2cncc(Cc3nc4c([nH]3)c(=O)n(C)c(=O)n4CC(C)(C)C)c2cc1OC` the same measures were 0.008 µM, 2.79 µM, 0.294 µM, 1.06 µM and 234 nm/s.
Consider `COc1ccc(Cn2c(=O)n(C)c(=O)c3[nH]c(Cc4cncc5cc(OC)c(OC)cc45)nc32)cc1OC`, for which the IC50 in series [1] worked out at 0.033 µM; in series [2], 3.91 µM; in [3], 1.82 µM.
With `COc1cc2cnc(C)c(Cc3nc4c([nH]3)c(=O)n(C)c(=O)n4CC(C)C)c2cc1OC`, the IC50 in series [1] was determined as 0.026 µM; in series [3], 0.525 µM.
Regarding `CC(C)Cn1c(=O)n(C)c(=O)c2[nH]c(Cc3cncc4ccccc34)nc21`, the IC50 amounted to 0.034 µM in series [1], 7.29 µM in [2], 0.857 µM in series [3] and 1.85 µM on Phosphodiesterase 3.
For the compound `COc1ccc2c(Cc3nc4c([nH]3)c(=O)n(C)c(=O)n4CC(C)C)cncc2c1`, the IC50 in [1] came to 0.051 µM; in series [3] it was 0.247 µM.
Regarding `COc1ccc2cncc(Cc3nc4c([nH]3)c(=O)n(C)c(=O)n4CC(C)C)c2c1` [listing 1 of 2 here], the inhibition constant (Ki) on Adenosine receptor A1 came to 2.3 µM; in series [5], 2.8 µM. In addition, the Vd was determined as 2.1 L/kg in [6] and 2.9 L/kg in series [11]. Besides, the half-life is 21 min in series [7] and 63.4 min in [16]. Moreover, the clearance in [8] is 7.1 L/h/kg; in series [9], 162 µL/min/mg; in [12] it was 4 µL/min/mg; in series [13] it was 6 µL/min/mg; in series [15] it was 1.72 L/h/kg. Also, the bioavailability stood at 103% in [10] and 1% in [14]. For the same compound, the results for the IC50 (in [2]; in [3]; at Phosphodiesterase 3) were 2.85 µM, 0.18 µM and 2.22 µM, respectively. The compound further returned a Papp A→B in series [4] of 138 nm/s.
For the compound `COc1cc2cncc(Cc3nc4c([nH]3)c(=O)n(C)c(=O)n4CC(C)C)c2cc1OC`, the IC50 in series [1] came to 0.009 µM; in series [2] it was 0.417 µM; in series [3], 0.389 µM; at Phosphodiesterase 3, 0.299 µM. Moreover, the apparent permeability from apical to basolateral (Papp A→B) in series [4] is 318 nm/s.
In series [1], `COc1cc2cncc(C(C)c3nc4c([nH]3)c(=O)n(C)c(=O)n4CC(C)C)c2cc1OC` (stereo unspecified) returned an IC50 of 0.094 µM.
The same measure, in the same setting: as for `COc1cc2cncc(Cc3nc4c([nH]3)c(=O)n(CC(C)C)c(=O)n4CC(C)C)c2cc1OC`, the figure is 0.462 µM.
Regarding `CC(C)Cn1c(=O)n(C)c(=O)c2[nH]c(CC3CC4CCC3C4)nc21` (stereo unspecified), the results for the half-maximal inhibitory concentration (IC50) in series [1] and in series [3] were 0.025 µM and 0.065 µM, respectively.
As for `COc1cc2cncc(Cc3nc4c([nH]3)c(=O)n(C)c(=O)n4CC3CCCCC3)c2cc1OC`, the results for the IC50 in series [1] and in series [3] were 0.028 µM and 1.13 µM, respectively.
`COc1cc2cncc(Cc3nc4c(c(=O)n(C)c(=O)n4CC(C)C)n3C)c2cc1OC`: half-maximal inhibition in series [1] (IC50) was put at 0.553 µM.
As for `C=C(C)Cn1c(=O)n(C)c(=O)c2[nH]c(Cc3cncc4cc(OC)c(OC)cc34)nc21`, the values for the IC50 in series [1] and in series [3] were 0.03 µM and 0.333 µM, respectively.
For `COc1cc2cncc(Cc3nc4c([nH]3)c(=O)n(C)c(=O)n4Cc3ccc(NC(C)=O)cc3)c2cc1OC` the same measures were 0.042 µM and 0.471 µM.
With `CC(C)Cn1c(=O)n(C)c(=O)c2[nH]c(Cc3cncc4cc5c(cc34)OCO5)nc21`, in series [1], the IC50 came out at 10 µM.
As for `COc1cc2cncc(Cc3nc4c([nH]3)c(=O)n(C)c(=O)n4CC3CC3)c2cc1OC`, the IC50 amounted to 0.02 µM in series [1], 1.32 µM in series [2], 0.823 µM in series [3] and 1.64 µM on Phosphodiesterase 3.
With `COc1ccc2cncc(Cc3nc4c([nH]3)c(=O)n(C)c(=O)n4CC(C)C)c2c1` [listing 2 of 2 here], the IC50 in series [17] is more than 10 µM; in series [18] it was more than 10 µM; in [19], 4.6 µM; in series [20] it was more than 10 µM.
On to `COc1cc2cncc(Cc3nc4c([nH]3)c(=O)n(C)c(=O)n4CC(C)CO)c2cc1OC` (racemic), for which the IC50 in [1] was found to be 0.006 µM; in [2] it was 0.67 µM; in series [3], 0.363 µM; against Phosphodiesterase 3, 2.71 µM.

As usually defined, the IC50 is the concentration that gives 50% inhibition. The Papp A→B is the apparent permeability from the apical to the basolateral side of a cell layer. A low value points to poor permeation. A word on the Ki: it is a measure of affinity in units of concentration, obtained from inhibition or displacement. A low value points to higher affinity. For orientation: half-life means the time in which the quantity being followed falls by half. Read a high half-life as slow loss.
